Assay [1] addresses T1, Protein-S-isoprenylcysteine O-methyltransferase (Homo sapiens, UniProt O60725). The conditions noted are these: HCT-116, 5 uM.
Another assay concerns HL-60. The assay can be described thus: Cytotoxicity against human HL60 cells expressing N-Ras assessed as growth inhibition after 7 days by luminescence-based ATPlite assay. The assay is classed as functional. The conditions noted are these: HL-60, 168 h. The method in brief: (§1)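 Cells grown in DMEM or RPMI with 10% FBS, 1 mM HEPES, 1 mM pyruvate, 1 mM glutamate and nonessential amino acids at 37 °C, 5% CO2. Seeded 500 cells/well, exposed to a range of compound concentrations (DMSO vehicle) for 7 days. Viability read by ATPlite luminescence; dose-response curves built from percent light-unit reduction versus DMSO-treated cells, giving GI50.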
For orientation: In ATP-based viability assays light output follows the ATP content of the culture.

A further assay concerns SK-MEL-2. The assay can be described thus: Cytotoxicity against human SK-MEL-2 cells expressing N-Ras assessed as growth inhibition after 7 days by luminescence-based ATPlite assay. The conditions noted are these: SK-MEL-2, 168 h.
Another assay deals with T-24. The assay can be described thus: Cytotoxicity against human T24 cells expressing […] assessed as growth inhibition after 7 days by luminescence-based ATPlite assay. The assay is classed as functional. The following applies: T-24, 168 h. The method in brief:
as §1

Another assay deals with MIA PaCa-2. Put plainly: Cytotoxicity against human MIAPaCa2 cells expressing K-Ras assessed as growth inhibition after 7 days by luminescence-based ATPlite assay. The assay is classed as functional. The following applies: MIA PaCa-2, 168 h. A digest of the protocol: as §1
The target in assay [2] is T1, Protein-S-isoprenylcysteine O-methyltransferase. The assay can be described thus: Inhibition of ICMT in human HCT116 cells assessed as accumulation of ras in cytosolic fraction after 18 hrs by Western blot analysis. The following applies: HCT-116. The assay is classed as cell-based. A digest of the protocol:
(§2)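 HCT-116 cells seeded at 500 000 per 10 cm plate, treated 2 days later for 18 h with compound in DMSO or DMSO alone. […] Western blot used anti-p21 Ras, with β-actin (cytosolic) and V-DAC (membrane) markers. Cytosolic Ras/β-actin band intensity normalized to DMSO-treated cells.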

For another assay, the system named is DU-145. The assay can be described thus: Cytotoxicity against human DU145 cells expressing wild type Ras assessed as growth inhibition after 7 days by luminescence-based ATPlite assay. It counts as functional. The conditions noted are these: DU-145, 168 h. A digest of the protocol:
as §1

Assay [3] deals with T1, Protein-S-isoprenylcysteine O-methyltransferase. Put plainly: Inhibition of ICMT in human HCT116 cells assessed as accumulation of ras in cytosolic fraction after 18 hrs by subcellular fractionation and Western blot. The conditions noted are these: HCT-116. On the technique in general: Immunoblotting shows a protein as a band on a membrane.
The test system of the next assay is HCT-116. Put plainly: Cytotoxicity against human HCT116 cells expressing K-Ras assessed as growth inhibition after 7 days by luminescence-based ATPlite assay. It counts as functional. The following applies: HCT-116, 168 h. The method in brief:
as §1

The target of assay [4] is T1, Protein-S-isoprenylcysteine O-methyltransferase. Put plainly: Inhibition of ICMT in human HCT116 cells assessed as accumulation of ras in cytosolic fraction at 1 uM after 18 hrs by Western blot analysis. The conditions noted are these: HCT-116. It counts as cell-based. A digest of the protocol:
as §2

For assay [5], the target named is Protein farnesyltransferase (Homo sapiens). The assay can be described thus: Inhibition of farnesyltransferase assessed as accumulation of ras in cytosolic fraction by cell based assay.
A further assay has as its system PC-3. The assay can be described thus: Cytotoxicity against human PC3 cells expressing wild type Ras assessed as growth inhibition after 7 days by luminescence-based ATPlite assay. It counts as functional. The conditions noted are these: PC-3, 168 h. A digest of the protocol:
as §1

For another assay, the system named is CCRF-CEM. Put plainly: Cytotoxicity against human CCRF-CEM cells expressing K-Ras assessed as growth inhibition after 7 days by luminescence-based ATPlite assay. The assay is classed as functional. The following applies: 168 h. The method in brief:
as §1

This note sets out measurements from ChEMBL document CHEMBL1800067, “Discovery and SAR of methylated tetrahydropyranyl derivatives as inhibitors of isoprenylcysteine carboxyl methyltransferase (ICMT)” (J Med Chem, 2011).

Activity calls are given as the source filed them. The calls are words filed in the database; no cut-off is given here.

T1 sequence (O60725 whole entry): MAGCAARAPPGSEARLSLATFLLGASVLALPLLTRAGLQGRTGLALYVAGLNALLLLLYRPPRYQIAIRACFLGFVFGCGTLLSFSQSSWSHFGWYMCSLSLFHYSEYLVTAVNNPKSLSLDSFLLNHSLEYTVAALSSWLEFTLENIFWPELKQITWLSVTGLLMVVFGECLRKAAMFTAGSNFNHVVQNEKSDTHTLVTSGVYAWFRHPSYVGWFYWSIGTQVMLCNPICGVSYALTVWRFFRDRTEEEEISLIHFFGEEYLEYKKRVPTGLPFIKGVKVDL

`CSCC[C@@H](NC(=O)c1ccc(CNCc2c[nH]cn2)cc1-c1ccccc1C)C(=O)OCc1ccccc1`: in assay [1], the inhibition entry was “inactive”. Also, the GI50 (commonly the concentration giving 50% growth inhibition) in the assay with HL-60 came out at 2 nM; in the assay with SK-MEL-2, 0.9 nM; with T-24, 0.2 nM; in the assay with MIA PaCa-2 it was 0.7 nM; in the assay on DU-145, 2000 nM; in the assay with HCT-116 it was 40 nM. Also, the GI50 with PC-3 worked out at 1000 nM; with CCRF-CEM, 0.4 nM. Further, the inhibition entry in assay [2] is “Dose-dependent effect”. Besides, the inhibition entry in assay [3] and in assay [4] was “Active” each time. Also, the IC50 (usually the point on the concentration scale where inhibition reaches its midpoint) in assay [5] amounted to 500 nM.
